Source: ChEMBL document CHEMBL4359872, “Identification of potent triazolylpyridine nicotinamide phosphoribosyltransferase (NAMPT) inhibitors bearing a 1,2,3-triazole tail group” (Eur J Med Chem, 2019)
≈ marks a conversion by molar mass, not a printed value. Calls of active or inactive are those of the source. The rule behind the calls is not given here.

Tests used:
TK6 [1] = assay: Genotoxicity in human TK6 cells assessed as induction of DNA damage up to 500 uM by GreenScreen assay; assay type: toxicity, cell-based
[2] = Toxicity in Crl:CD Sprague-Dawley rat heart assessed as hypereosinophilia at 100 mg/kg, ip administered once daily for 5 days by hematoxylin and eosin staining based microscopic analysis; assay type: organism-based; conditions: in vivo, 120 h
[3] = Kinetic aqueous solubility of the compound in 80:20 PBS/acetonitrile solution at 200 to 500 uM by HTS assay; assay type: physicochemical; conditions: read-out: Kinetic_solubility
[4] = Thermodynamic solubility of compound in water after 24 hrs by LC-UV based shake flask method; assay type: physicochemical; conditions: buffer
In short: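 Thermodynamic water solubility measured by saturation shake flask, with the concentration of the saturated solution reported.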

SH-SY5Y [5] = assay: Cytotoxicity against human SH-SY5Y cells measured after 48 hrs by MTT assay; assay type: cell-based
[6] = Cytotoxicity against human SH-SY5Y cells assessed as cell viability at 1 uM measured after 48 hrs by MTT assay relative to control; assay type: cell-based; conditions: read-out: Activity
4T1 [7] = assay: Antitumor activity against mouse 4T1 cells implanted in Balb/c mouse mouse assessed as inhibition of tumor metastasis at 10 mg/kg, ip bid for 12 days measured post last dose by crystal violet staining based thioguanine clonogenic assay; assay type: functional, organism-based
In short: (§1)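 Tumour cells implanted in the mammary gland. Dosing began at day 14, once tumours were palpable, after randomization into vehicle and treated groups of 4 mice each. Compound given intraperitoneally at 10 mg/kg twice a day for 12 consecutive days. Data are means of two independent experiments.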

TK6 [8] = assay: Genotoxicity in human TK6 up to 1 mM in presence of S9 fraction by GreenScreen assay; assay type: toxicity, cell-based
[9] = Toxicity in Crl:CD Sprague-Dawley rat heart assessed as increase in cardiomyocytes cytoplasmic vacuolation at 100 mg/kg, ip administered once daily for 5 days by hematoxylin and eosin staining based microscopic analysis; assay type: organism-based; conditions: in vivo, 120 h
[10] = Permeability across apical side to basolateral side in human Caco2 cells at 30 uM after 4 hrs by HPLC analysis; assay type: ADME, cell-based; conditions: caco-2, 4 h
In short: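 Caco-2 monolayer used to measure apical-to-basal transfer, reported as % permeability and Papp. Terbutaline served as the positive control; n = 3.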

[11] = Clearance in BALB/c mouse at 10 mg/kg, iv administered as single dose measured after 24 hrs by LC-ESI/MS analysis; assay type: ADME, organism-based; conditions: in vivo
In short: (§2)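 Mice given a single 10 mg/kg i.v. injection; serial blood sampling, then half-life, clearance and volume of distribution derived.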

Lymphocyte [12] = assay: Genotoxicity in human primary lymphocytes up to 1 mM in presence of S9 fraction by GreenScreen assay; assay type: toxicity, cell-based
[13] = Toxicity in Crl:CD Sprague-Dawley rat heart assessed as interstitial expansion at 100 mg/kg, ip administered once daily for 5 days by hematoxylin and eosin staining based microscopic analysis; assay type: organism-based; conditions: in vivo, 120 h
[14] = Volume of distribution in BALB/c mouse at 10 mg/kg, iv administered as single dose measured after 24 hrs by LC-ESI/MS analysis; assay type: ADME, organism-based; conditions: in vivo; in short: as §2
[15] = Metabolic stability in Wistar Han rat liver microsomes assessed as parent compound remaining at 50 uM […] for 60 mins by LC-ESI/MS analysis; assay type: ADME, Microsome; conditions: read-out: Stability
[16] = Metabolic stability in human liver microsomes assessed as parent compound remaining at 50 uM […] for 60 mins by LC-ESI/MS analysis; assay type: ADME, Microsome; conditions: read-out: Stability
4T1 [17] = assay: Antitumor activity against mouse 4T1 cells implanted in BALB/c mouse assessed as reduction in tumor weight at 10 mg/kg, ip bid for 12 days; assay type: functional, organism-based; in short: as §1
Lymphocyte [18] = assay: Genotoxicity in human primary lymphocytes assessed as induction of DNA damage up to 500 uM by GreenScreen assay; assay type: toxicity, cell-based
[19] = Toxicity in Crl:CD Sprague-Dawley rat retina at 100 mg/kg, ip administered once daily for 5 days by hematoxylin and eosin staining based microscopic analysis; assay type: organism-based; conditions: in vivo, 120 h
[20] = AUC in BALB/c mouse at 10 mg/kg, iv administered as single dose measured after 24 hrs by LC-ESI/MS analysis; assay type: ADME, organism-based; set-up: time < 24 hr, dose 10 mg/kg, route intravenous; conditions: in vivo; in short: as §2
[21] = Half-life in BALB/c mouse at 10 mg/kg, iv administered as single dose measured after 24 hrs by LC-ESI/MS analysis; assay type: ADME, organism-based; conditions: in vivo; in short: as §2
[22] = biological target: Nicotinamide phosphoribosyltransferase (Mus musculus, UniProt Q99KQ4); assay: Inhibition of recombinant mouse wild-type NAMPT expressed in bacterial expression system using PRPP as substrate in presence of mouse NMNAT-3 measured for 1 hr by fluorescence assay
In short: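 In vitro NAMPT enzymatic assay run as concentration-response curves, with IC50 derived from the curves. Mean ± SD of three independent experiments (n = 6).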

4T1 [23] = assay: Antitumor activity against mouse 4T1 cells implanted in BALB/c mouse assessed as reduction in tumour volume at 10 mg/kg, ip bid for 12 days by vernier caliper method; assay type: functional, organism-based; in short: as §1
[24] = Selectivity ratio of EC50 for cytotoxicity against human SH-SY5Y cells to IC50 for recombinant mouse wild-type NAMPT expressed in bacterial expression system; assay type: cell-based
[25] = biological target: Nicotinamide phosphoribosyltransferase (Homo sapiens) (UniProt P43490); assay: Inhibition of NAMPT in human SH-SY5Y cells assessed as reduction in NAD levels at 100 nM measured after 16 hrs by diaphorase and resazurin dye based fluorescence assay relative to control; assay type: cell-based
In short: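 SH-SY5Y cells treated at 100 nM for 16 h, then NAD level reduction measured as % of control. Mean ± SD of two independent experiments (n = 6).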

SH-SY5Y [26] = assay: Cytotoxicity against human SH-SY5Y cells assessed as cell viability at 10 uM measured after 48 hrs by MTT assay relative to control; assay type: functional; conditions: read-out: Activity
[27] = Half-life in human; assay type: ADME
[28] = Toxicity in Crl:CD Sprague-Dawley rat heart assessed as hypereosinophilia at 200 mg/kg, po administered once daily via gavage for 5 days by hematoxylin and eosin staining based microscopic analysis; assay type: organism-based; conditions: in vivo, 120 h
[29] = Toxicity in Crl:CD Sprague-Dawley rat retina at 200 mg/kg, po administered once daily for 5 days via gavage by hematoxylin and eosin staining based microscopic analysis; assay type: organism-based; conditions: in vivo, 120 h
[30] = Toxicity in Crl:CD Sprague-Dawley rat heart assessed as increase in cardiomyocytes cytoplasmic vacuolation at 200 mg/kg, po administered once daily for 5 days via gavage by hematoxylin and eosin staining based microscopic analysis; assay type: organism-based; conditions: in vivo, 120 h
[31] = Toxicity in Crl:CD Sprague-Dawley rat heart assessed as interstitial expansion at 200 mg/kg, po administered once daily for 5 days via gavage by hematoxylin and eosin staining based microscopic analysis; assay type: organism-based; conditions: in vivo, 120 h

Sequence of Nicotinamide phosphoribosyltransferase (Q99KQ4 whole entry): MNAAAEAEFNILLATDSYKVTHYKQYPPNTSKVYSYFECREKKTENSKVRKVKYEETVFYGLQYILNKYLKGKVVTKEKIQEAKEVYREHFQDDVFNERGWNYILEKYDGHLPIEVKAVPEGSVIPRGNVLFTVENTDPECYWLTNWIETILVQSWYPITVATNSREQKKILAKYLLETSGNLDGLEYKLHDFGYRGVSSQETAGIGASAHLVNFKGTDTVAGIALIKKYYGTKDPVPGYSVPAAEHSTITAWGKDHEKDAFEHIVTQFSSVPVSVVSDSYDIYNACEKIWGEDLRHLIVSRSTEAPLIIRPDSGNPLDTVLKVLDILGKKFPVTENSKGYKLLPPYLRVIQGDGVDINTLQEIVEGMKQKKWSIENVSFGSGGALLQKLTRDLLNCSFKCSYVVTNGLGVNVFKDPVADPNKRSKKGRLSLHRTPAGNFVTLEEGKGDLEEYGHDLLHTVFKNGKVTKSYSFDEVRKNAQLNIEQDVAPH
Sequence of Nicotinamide phosphoribosyltransferase (Homo sapiens) (P43490 whole entry, looked up): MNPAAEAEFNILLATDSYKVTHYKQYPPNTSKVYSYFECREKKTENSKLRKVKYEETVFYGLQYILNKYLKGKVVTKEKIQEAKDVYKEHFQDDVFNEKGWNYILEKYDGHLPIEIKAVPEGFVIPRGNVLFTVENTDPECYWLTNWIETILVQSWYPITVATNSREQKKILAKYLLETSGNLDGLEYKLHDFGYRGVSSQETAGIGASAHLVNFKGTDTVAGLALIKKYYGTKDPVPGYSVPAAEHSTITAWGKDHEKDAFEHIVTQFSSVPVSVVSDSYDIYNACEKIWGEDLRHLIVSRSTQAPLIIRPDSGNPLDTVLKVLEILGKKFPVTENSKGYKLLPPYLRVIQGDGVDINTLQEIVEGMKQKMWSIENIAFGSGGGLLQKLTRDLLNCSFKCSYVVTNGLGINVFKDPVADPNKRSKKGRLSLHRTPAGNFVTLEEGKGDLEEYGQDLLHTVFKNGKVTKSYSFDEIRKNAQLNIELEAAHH

O=C(NCCCCCCCn1cc(-c2cccnc2)nn1)c1ccccc1-n1ccnn1
Activity (TK6 [1]): Non-Toxic
Activity [2]: Non-Toxic
solubility kinetic [3]: 200 to 500 µM (≈ 86.1 to 215 µg/mL)
Therm_solubility [4]: Soluble
EC50 (SH-SY5Y [5]): 35.4 nM
viability at 48 h, 1 µM [6]: 10.5%
inhibition (4T1 [7]): Active
Activity (TK6 [8]): Non-Toxic
Activity [9]: Non-Toxic
permeability [10]: 10.6%
clearance [11]: 103 mL/min/kg
Activity (Lymphocyte [12]): Non-Toxic
Activity [13]: Non-Toxic
Vd [14]: 31.3 L/kg
remaining at 1 h, 50 µM [15]: 70%
remaining at 1 h, 50 µM [16]: 94%
Activity (4T1 [17]): Active
Activity (Lymphocyte [18]): Non-Toxic
Activity [19]: Non-Toxic
AUC at 24 h [20]: 1620 ng·h/mL
half-life [21]: 3.51 h
IC50 [22]: 3.4 nM
Activity (4T1 [23]): Active

CN1CCN(Cc2cn(-c3ccccc3C(=O)NCCCCCCCn3cc(-c4cccnc4)nn3)nn2)CC1
solubility kinetic [3]: 200 to 500 µM (≈ 109 to 271 µg/mL)
EC50 (SH-SY5Y [5]): > 10000 nM
viability at 48 h, 1 µM [6]: 87.7%
permeability [10]: < 1%
Selectivity ratio [24]: 200
inhibition [25]: inactive
IC50 [22]: 13.6 nM

CC(C)(C)NCC(O)c1cc(O)cc(O)c1 (stereo not given) [TERBUTALINE]
permeability [10]: 52.7%

O=C(NCCCCCCCn1cc(-c2cccnc2)nn1)c1ccccc1-n1cc(CN2CCCC2)nn1
viability at 10 µM (SH-SY5Y [26]): 61.9%
solubility kinetic [3]: 200 to 500 µM (≈ 103 to 257 µg/mL)
EC50 (SH-SY5Y [5]): > 10000 nM
viability at 48 h, 1 µM [6]: 88.9%
IC50 [22]: 25.4 nM

N#CN=C(NCCCCCCOc1ccc(Cl)cc1)Nc1ccncc1 [CHS-828]
half-life [27]: 2.1 h
inhibition (4T1 [7]): Active
Activity [28]: Non-Toxic
Activity [29]: Non-Toxic
Activity [30]: Non-Toxic
Activity (4T1 [17]): Active
Activity [31]: Non-Toxic
Activity (4T1 [23]): Active

O=C(O)c1ccc(-c2ccccc2C(=O)NCCCCCCCn2cc(-c3cccnc3)nn2)cc1
EC50 (SH-SY5Y [5]): 224 nM
viability at 48 h, 1 µM [6]: 22.5%
IC50 [22]: > 500 nM

O=C(O)c1ccccc1-c1ccccc1C(=O)NCCCCCCCn1cc(-c2cccnc2)nn1
EC50 (SH-SY5Y [5]): > 500 nM
viability at 48 h, 1 µM [6]: 80.9%
IC50 [22]: 38.5 nM

O=C(NCCCCCCCn1cc(-c2cccnc2)nn1)c1ccccc1-n1cc(CN2CCCCC2)nn1
solubility kinetic [3]: 200 to 500 µM (≈ 106 to 264 µg/mL)
EC50 (SH-SY5Y [5]): > 500 nM
viability at 48 h, 1 µM [6]: 15.9%
IC50 [22]: 17.1 nM

CCOC(=O)C1CCN(Cc2cn(-c3ccccc3C(=O)NCCCCCCCn3cc(-c4cccnc4)nn3)nn2)CC1
solubility kinetic [3]: 200 to 500 µM (≈ 120 to 300 µg/mL)
EC50 (SH-SY5Y [5]): 61.5 nM
viability at 48 h, 1 µM [6]: 14.1%
IC50 [22]: 20.6 nM

O=C(NCCCCCCCn1cc(-c2ccc[n+]([O-])c2)nn1)c1ccccc1-c1ccccc1
viability at 48 h, 1 µM [6]: 103%
IC50 [22]: > 500 nM

CC(C)N1CCN(Cc2cn(-c3ccccc3C(=O)NCCCCCCCn3cc(-c4cccnc4)nn3)nn2)CC1
viability at 10 µM (SH-SY5Y [26]): 64.1%
solubility kinetic [3]: 200 to 500 µM (≈ 114 to 285 µg/mL)
EC50 (SH-SY5Y [5]): > 10000 nM
viability at 48 h, 1 µM [6]: 80.2%
IC50 [22]: 24.7 nM
